Screening results: PubChem, several laboratories
proCasp3 act – activates human procaspase-3 | recombinant procaspase-3 D3A, Ac-DEVD-pNA absorbance 405 nm | 0.11% of 330,000 active | activation, % at 8.5 µM | P42574;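 active = activation above the mean of all tested compounds plus 3 SD, cut at about 21% in these data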
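Assay system – Procaspase-3 D3A mutant · Benchmarks – DMSO low control, extra-enzyme high control · Technique – 405 nm absorbance of p-nitroaniline, reads at 0 and 120 min · Doses – 8.5 µM nominal · Measure – % activation between DMSO and enzyme-spiked controls · Also added – Ac-DEVD-pNA chromogenic peptide substrate · Schedule – 1 h compound preincubation, 2 h substrate hydrolysis at 25 °C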
GSK3A inh – blocks human GSK-3 alpha kinase; 0.1% of 320,000 active; AID 2650; ADP-Glo luminescence, 60 min; inhibition, % at 10 µM; P49840;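 active = more than half of replicates show inhibition above 20%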;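 also: GST-tagged GSK-3 alpha with peptide substrate and 25 µM ATP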
Target sequence (P49840 whole entry, looked up): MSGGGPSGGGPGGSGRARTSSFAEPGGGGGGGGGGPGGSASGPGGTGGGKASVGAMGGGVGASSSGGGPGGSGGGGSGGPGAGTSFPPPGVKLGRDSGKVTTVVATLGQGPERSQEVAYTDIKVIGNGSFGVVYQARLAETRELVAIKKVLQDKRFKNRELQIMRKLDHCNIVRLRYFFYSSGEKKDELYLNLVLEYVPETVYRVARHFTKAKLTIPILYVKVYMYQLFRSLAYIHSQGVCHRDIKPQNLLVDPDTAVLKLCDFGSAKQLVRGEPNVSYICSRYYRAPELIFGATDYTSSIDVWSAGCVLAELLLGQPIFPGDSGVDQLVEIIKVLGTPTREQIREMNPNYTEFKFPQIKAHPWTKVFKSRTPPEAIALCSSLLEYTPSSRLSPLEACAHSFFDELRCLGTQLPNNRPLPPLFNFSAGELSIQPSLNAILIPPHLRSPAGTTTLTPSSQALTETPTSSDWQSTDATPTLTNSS
GSK3B inh – blocks human GSK3beta kinase activity | P49841 | GST-GSK3beta kinase, ADP-Glo luminescence, 60 min; stronger effect = lower value | activity score (negative = inhibition), % at 10 µM | 0.038% of 300,000 active | AID 2097;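 active = more than half of replicate wells score below -50%, meaning over 50% inhibition versus plate controls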
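Test system: GST-tagged human GSK3beta kinase, cell-free; evaluation: activity score scaled between in-plate DMSO and GW8510 controls; measured by: ADP-Glo luminescence; incubation: 60 min reaction, RT; benchmarks: DMSO and 20 µM GW8510; reagent: peptide substrate plus 25 µM ATP (final); medium: Tris/MgCl2 kinase buffer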
A1 inh – inhibitors of the anti-apoptotic protein A1, read as caspase activation; MEF A1-2A-BIM cells, Caspase-Glo 3/7 luminescence, 3 h; percent of clofoctol response, vehicle zero; caspase activation, % (no concentration beside the values); 0.066% of 330,000 active;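 active = over half of replicate activation scores above 10%, or exactly half above 10 with the replicate mean above 10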
STK33 inh – inhibitors of human STK33 kinase | purified STK33, MBP phosphorylation, ADP-Glo luminescence | 0.073% of 320,000 active | Q9BYT3 | inhibition, % at 10 µM;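 active = inhibition at or above 25%, using the most active replicate where run in duplicate; inactive = inhibition below 25%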
procasp7 counter – counter-screen: procaspase-7 (human) activation. 0.093% of 330,000 active. activation, % at 8.5 µM. AID 463210. recombinant procaspase-7, Ac-DEVD-pNA absorbance 405 nm; D23A/D198A/D206A triple mutant, cannot self-cleave; scale: DMSO 0, 5 µM enzyme 100. P55210;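 active = percent activation above the screen-wide mean plus 3 SD, cut at about 25% in these data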
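Assay system – Uncleavable procaspase-7 mutant enzyme · Quantity – 2 µM procaspase-7 mutant as dispensed · Times – 1 h preincubation, 2 h reaction · Dosing – single nominal 8.5 µM compound dose, 0.8% DMSO final · Buffer or medium – Zinc-free 50 mM HEPES buffer, pH 7.4, with NaCl and Triton X-100 · Detection – Epi-absorbance of released pNA at 405 nm, two timepoints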
Each line names hits and unclear results; the compound was inactive in the other large screens. The list is not random: actives were taken first. Their share in the collection is about 0.38%.

CCc1nnc(NC(=O)CSc2nnc(C(C)NC(=O)c3ccccc3)n2C)s1 (centres undefined)	none
COc1ccc(Nc2nc(N)c([N+](=O)[O-])c(NCCO)n2)cc1	GSK3A inh 75, GSK3B inh -53
CC(C)CCNc1nc(N)c([N+](=O)[O-])c(NCC2CCCO2)n1 (centres undefined)	GSK3A inh 73
O=C(NC1CCCC1)c1cccc2c1C(=O)c1ccc(/C=C/c3ccccc3)cc1S2(=O)=O	A1 inh 40 (no result: GSK3B inh)
CC(C)(C)C1=CC(=Nc2ccccc2N)C=C(C(C)(C)C)C1=O	none
CCn1c(-c2ccccc2)ccc(C#N)c1=O	none
COC(=O)c1ccc2c(c1)C(C)(C)C(/C=C/c1ccc(O)cc1)=[N+]2C	A1 inh 10
Cc1ccccc1NC(=O)CN1CCOCC1	none (no result: proCasp3 act, procasp7 counter)
CC(C)c1cccc(-c2ccc3c(c2)S(=O)(=O)c2cccc(C(=O)NC4CCCC4)c2C3=O)c1	A1 inh 7.3 (no result: GSK3B inh)
CCSc1ccc2nnc(-c3ccc(F)cc3)n2n1	GSK3A inh 82, GSK3B inh -76
COc1ccc(Nc2nc(N)c([N+](=O)[O-])c(NCc3ccccc3)n2)cc1	none
CC(C)NC(=S)Nc1ccc2cn[nH]c2c1	STK33 inh 58
COc1ccc(CCNC(=O)[C@H](CC(C)C)NC(=O)N2CCn3c2nc2ccccc23)cc1OC	none
Cc1ccnc(NC(=O)CCC(=O)N(CC(=O)NCc2ccccc2)Cc2cccs2)c1	GSK3A inh 51
CC(C)(C)c1cc(C(=O)NCc2cc(F)cc3c2OCOC3)n(Cc2ccccc2)n1	none
O=C(COC(=O)c1ccc(Br)o1)c1ccc(S(=O)(=O)N2CCCCC2)cc1	none (no result: GSK3B inh)
CC(=O)Nc1ccc(S(=O)(=O)N2CCC(NC(=O)C(Cc3ccc(C)cc3)NC(C)=O)CC2)cc1 (centres undefined)	none (no result: proCasp3 act, GSK3A inh, A1 inh, STK33 inh, procasp7 counter)
CCOC(=O)CCS(=O)(=O)c1nc(-c2ccccc2)cc(C(F)(F)F)n1	A1 inh 9.7
Cc1cccc(Nc2nc(N)c([N+](=O)[O-])c(NCCO)n2)c1	GSK3A inh 64
Cc1cc2nc(-c3ccc[nH]c3=O)n(Cc3ccc(F)cc3)c2cc1C	none
Cc1ccccc1CSc1nc2ccccc2c(=O)n1C	none (no result: GSK3B inh)
CC(=O)OCC(OC(C)=O)C(OC(C)=O)C(OC(C)=O)C(=O)Nc1ccccc1 (centres undefined)	none
CSc1ccc(NC(=O)N2CCC(C(=O)c3ccc(F)cc3)CC2)cc1	none
CCSc1ccc2nnc(-c3cccs3)n2n1	GSK3B inh -53
O=C(CCS(=O)(=O)c1ccccc1)N(CCCN1CCOCC1)c1nc2ccc(F)cc2s1	A1 inh 5.3
O=c1c2ccccc2sc2ccc(NCCCN3CCOCC3)cc12	STK33 inh 57
COc1ccc(N(C(=O)c2snc(C(N)=O)c2N)C(C(=O)NCc2ccccc2)c2ccc(O)cc2)cc1 (centres undefined)	none (no result: proCasp3 act, GSK3A inh, A1 inh, STK33 inh, procasp7 counter)
N#C/C(=C/C=C/c1ccccc1)C(=O)Nc1ccccc1	STK33 inh 16 (no result: GSK3B inh)
Nc1nc(Nc2cccc(Cl)c2)nc(NCCO)c1[N+](=O)[O-]	GSK3A inh 73, GSK3B inh -50
CN1C(=O)c2c(sc3c2CC(C)(C)SC3)N2CCN=C12	none (no result: GSK3A inh, STK33 inh)
O=C(COc1cccc2cccnc12)N/N=C/c1ccc(O)cc1	GSK3A inh 56
CC1(C)Cc2c(sc3c2C2=NCCN2C=N3)CS1	GSK3A inh 54
Oc1ccc(/C=N/n2c(-c3ccccc3)n[nH]c2=S)cc1	STK33 inh 34
Cc1cnc(C(=O)OCC(=O)N2c3ccccc3NC(=O)C2(C)C)cn1	none
N#CC(C#N)=C1C=CC=CN1/C(=C\c1ccccc1Cl)C(=O)c1ccccc1	A1 inh 14 (no result: GSK3B inh)
N#Cc1ccc(-c2ccc3c(c2)OCO3)nc1SCC(=O)OCc1ccccc1	none
COc1ccc(C2=NOC(C(=O)Nc3ccc4c(c3)OCCO4)C2)c(OC)c1 (centres undefined)	none
